Assay results of several laboratories.
Protocols differ between the studies behind these lines.
Read-out: enzyme activity
Mode: inhibitor
PDGFRA: Platelet-derived growth factor receptor alpha (PDGFRA, Homo sapiens, UniProt P16234)
PDGFRA D842V: Platelet-derived growth factor receptor alpha (PDGFRA, Homo sapiens, UniProt P16234, D842V)

Compound	target	method	concentration	inhibition
CNCc1ccc(-c2cc(-c3nc(-c4ccc(S(=O)(=O)C(C)C)cc4)cnc3N)on2)cc1	PDGFRA	–	0.4 µM	0%
CS(=O)(=O)Nc1cccc(-c2csc(NC(=O)CSc3nc4nccnc4c(=O)n3CCc3ccccc3)n2)c1	PDGFRA	–	10 µM	5%
COc1cc2ncnc(Nc3ccc(Oc4ccccc4)c(C)c3C)c2cc1OC	PDGFRA	–	1 µM	6%
COc1cc(-c2cc(-c3ccc(N4CCNCC4)cc3)cnc2N)cc(OC)c1OC	Platelet-derived growth factor receptor alpha (PDGFRA, Homo sapiens, UniProt P16234, T674I)	–	0.1 µM	2%
COc1cc2ncnc(Nc3ccc(Oc4ccccc4)cc3C)c2cc1OC	PDGFRA D842V	–	1 µM	-1%
CNC(=O)c1cc2c(Oc3ccc(NC(=O)C4(C(=O)Nc5ccc(F)cc5)CC4)cc3)ccnc2cc1OC	PDGFRA D842V	radiometric	1 µM	73%
CC/C(=N\NC(=O)NCc1cccc(O)c1)c1ccc(O)c(C)c1O	PDGFRA	–	0.1 µM	6.7%
CN1CC(Oc2cnc(C#N)cc2-c2ccn3nc(NC(=O)C4CC4)cc3c2)C1	PDGFRA	–	1 µM	4%
CNC(=O)c1cc(Oc2ccc(NC(=O)Nc3ccc(Cl)c(C(F)(F)F)c3)cc2)ccn1	PDGFRA	–	0.3 µM	35%
COc1cc2nccc(Oc3ccc(NC(=O)c4c5n(n(-c6ccc(F)cc6)c4=O)CCCC5)cc3)c2cc1OC	PDGFRA	–	0.1 µM	30%
